The conditions of series [1]: stated without reference; cited from earlier work.
A further series deals with IDO1. Particulars: patients with advanced solid tumors; cited from earlier work.
A short description of series [2]: Epacadostat plasma pharmacokinetics, noncompartmental analysis. Particulars: steady state cycle 1/day 8; for AUC / half-life / Tmax: human, plasma, oral; for AUC: AUC0-τ; for half-life: t ½; for Tmax: t max, median (range). It counts as in vivo, human. The procedure, abridged:
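Test compound 100 mg oral bid (B, C); pembrolizumab 200 mg IV q3w. A: oxaliplatin 85, leucovorin 400, 5-FU 400 mg/m2 bolus then 1200 mg/m2 per day over 46 h; days 1, 15, 28-day cycles. B: nab-paclitaxel 125, gemcitabine 1000 mg/m2; days 1, 8, 15, 28-day cycles. C: paclitaxel 200 mg/m2, carboplatin AUC 6; day 1, 21-day cycles.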

Series [3] concerns plasma kynurenine production. Particulars: cited from earlier work.
A further series deals with advanced melanoma. Particulars: patients with advanced melanoma; median follow-up of 12.4 months; cited from earlier work.
Where [4] appears, read: group A, mFOLFOX6, individual value (n ≤ 2).
Where [5] appears, read: group C, paclitaxel and carboplatin, individual values (n ≤ 2).
Setting [6] is: group D, pemetrexed and platinum agent, individual value (n ≤ 2).
[7] abbreviates: group G, 5-FU and platinum agent, individual values (n ≤ 2).
Where [8] appears, read: 100 mg twice daily, group B, nab-paclitaxel and gemcitabine, individual value (n ≤ 2).

Values joined by “and” are separate entries in the source; they are usually repeats but may differ in a detail not shown here. Identical values can stand only once.

A word on the AUC: it is concentration integrated over time. Read a high AUC as more exposure. As usually defined, the half-life is the time in which the quantity being followed falls by half. A low value points to rapid decline. As usually defined, the Tmax is the time from dosing to the highest level. On to `NS(=O)(=O)NCCNc1nonc1C(=NO)Nc1ccc(F)c(Br)c1` [Epacadostat], for which, in series [1], the clearance mechanism entry was “cleared predominantly by hepatic glucuronidation”. Besides, the “metabolism of tryptophan to kynurenine, whole blood assays” value with IDO1 is “effectively inhibits”. In addition, the “percentage decrease in kynurenine levels from baseline to day 15” value in the series on IDO1 was “dose dependent”. In addition, the CLss/F in series [2] (setting [4]) was 81.7 L/h; in series [2] (group B, nab-paclitaxel and gemcitabine, individual value (n ≤ 2)), 82.6 L/h; in series [2] (setting [5]), 70.4 L/h and 93.5 L/h; in series [2] (setting [6]) it was 126 L/h; in series [2] (setting [7]), 76.8 L/h and 81.3 L/h. The AUC0-τ in series [2] (setting [5]) is 2.44 µM·h; in series [2] (setting [6]) it was 1.81 µM·h; in series [2] (setting [7]) it was 2.81 µM·h. Also, the “t ½” value is 2.62 h and 1.07 h in series [2] (setting [5]); 1.30 h in series [2] (setting [7]). The area under the curve (AUC) was determined as 2.76 µM·h in series [2] (setting [8]); 3.24 µM·h in series [2] (100 mg twice daily, group C, paclitaxel and carboplatin, individual values (n ≤ 2)); 2.79 µM·h in series [2] (setting [4]); 2.97 µM·h in series [2] (setting [7]). In addition, the half-life was 1.42 h in series [2] (setting [8]), 1.78 h in series [2] (setting [4]), 1.3 h in series [2] (setting [6]) and 1.35 h in series [2] (setting [7]). Further, the Tmax in series [2] (group A, mFOLFOX6, N=6) turned out to be 2.9 h; in series [2] (group F, gemcitabine and platinum agent, N=7), 2.1 h; in series [2] (group G, 5-FU and platinum agent, N=8), 3.1 h. For the same compound, the maximally tolerated dose in series [3] is listed as 600 mg BID. The “epacadostat dose required for suppression of plasma kynurenine production” value in series [3] (in combination with pembrolizumab, retrospective analysis) is 600 mg BID.
As to `Nc1nc2[nH]cc(CCc3ccc(C(=O)N[C@@H](CCC(=O)O)C(=O)O)cc3)c2c(=O)[nH]1` [pemetrexed, Pemetrexed, reference compound], the clearance mechanism entry in series [1] was “cleared by renal excretion”.
For the compound “placebo plus pembrolizumab: ECHO-301/KEYNOTE-252 control arm: placebo plus the PD-1 inhibitor pembrolizumab”, the “OS (median)” value in the series with advanced melanoma is given as “not reached”.

These data come from paper PMC9632315 (The Oncologist, 2022).
